The values that follow come from ChEMBL document CHEMBL2057141, “Imidazolopiperazines: lead optimization of the second-generation antimalarial agents” (J Med Chem, 2012).

Series [1] deals with Plasmodium falciparum. The series is described as follows: Antimalarial activity against Plasmodium falciparum 3D7 after 72 hrs by SYBR green fluorescence assay. The series is classed as functional, organism-based. To be noted: 3D7, 72 h. The method, boiled down: (§1)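 P. falciparum grown in O+ erythrocytes, screened in medium without human serum plus 0.5% Albumax II. Twelve-point half-log dilutions up to 10 μM final. 0.3% parasitemia, 2.5% hematocrit; 72 h at 37 °C under low-oxygen gas. Lysis buffer with SYBR Green added, 24 h at 25 °C, fluorescence read at 485/530 nm.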

In series [2] the test system is Plasmodium falciparum. The series is described as follows: Antimalarial activity against Plasmodium falciparum W2 after 72 hrs by SYBR green fluorescence assay. The class given is functional, organism-based. To be noted: W2, 72 h. The gist of the method:
as §1

The nature of series [3]: Permeability of the compound by PAMPA. The series is classed as ADME. The method, boiled down:
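PAMPA in 96-well filter plates. Permeated compound quantified by UV absorbance at 260–290 nm. Reported as percentage absorbed.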

The test system of series [4] is Mus musculus. The series is described as follows: AUC (0 to 24 hrs) in Balb/c mouse at 5 mg/kg, iv. As to conditions: in vivo. Also on record: time < 24 hr, dose 5 mg/kg, route intravenous. The class given is ADME, organism-based, Plasma. The gist of the method:
(§2)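 Male Balb/c mice (n = 3 per group). Compound as a 2.5 mg/mL solution in PEG300/D5W 3:1, filtered. Given by lateral tail vein at 5 mg/kg (2 mL/kg) or orally at 20 mg/kg (8 mL/kg). Six serial 50 μL retro-orbital blood samples to 24 h, heparinized plasma. Plasma extracted with acetonitrile:methanol 3:1 with internal standard, LC-MS/MS. Noncompartmental analysis; F = AUCpo×dose_iv/AUCiv×dose_po.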

Series [5] deals with Mus musculus. The series is described as follows: AUC (0 to 24 hrs) in Balb/c mouse at 20 mg/kg, po. The class given is ADME, organism-based, Plasma. Also on record: time < 24 hr, dose 20 mg/kg, route oral. To be noted: in vivo. The gist of the method:
as §2

Series [6] in a line: Apparent permeability across basolateral to apical side in human Caco2 cells by LC/MS analysis. The class given is ADME, cell-based. As to conditions: Caco-2. The gist of the method: (§3)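 Caco-2 monolayers in 96-well format. Compound measured in apical and basolateral chambers by LC/MS, giving Papp in the A–B and B–A directions. Values reported in cm/s × 10⁶.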
A general note: Caco-2 monolayers are a common model of the intestinal barrier.

Series [7] in a line: Metabolic stability in mouse liver microsomes assessed as hepatic extraction ratio by LC/MS/MS analysis. The class given is ADME, Microsome. The gist of the method: (§4)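 Liver microsomes (human, mouse, rat). Compound depletion followed by LC/MS/MS. Loss of parent used to derive in vitro half-life and hepatic extraction ratio.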
In general terms: Liver microsomes are vesicles of endoplasmic reticulum, rich in cytochrome P450 enzymes.

Series [8] can be described thus: Metabolic stability in human liver microsomes assessed as hepatic extraction ratio by LC/MS/MS analysis in presence of CYP. The class given is ADME, Microsome. The method, boiled down: as §4
The nature of series [9]: Apparent permeability across apical to basolateral side in human Caco2 cells by LC/MS analysis. The series is classed as ADME, cell-based. As to conditions: Caco-2. The method, boiled down: as §3
The nature of series [10]: Metabolic stability in rat liver microsomes assessed as hepatic extraction ratio by LC/MS/MS analysis in presence of CYP. The class given is ADME, Microsome. The gist of the method:
as §4

Series [11] is described as follows: Metabolic stability in mouse liver microsomes assessed as hepatic extraction ratio by LC/MS/MS analysis in presence of CYP. The series is classed as ADME, Microsome. The method, boiled down: as §4
The test system of the next series is Plasmodium berghei. The series is described as follows: Antimalarial activity against Plasmodium berghei ANKA expressing GFP infected in po dosed NMRI mouse assessed as reduction of parasite level in blood administered 24 hrs post infection measured after 72 hrs post infection by flow cytometry. The class given is functional. For orientation: Flow cytometry measures light scatter and fluorescence of single cells or particles in a stream.

On to `CC(C)(N)C(=O)N1CCn2c(nc(-c3ccc(F)cc3)c2Nc2ccc(F)c(F)c2)C1(C)C`, for which the EC50 – broadly, the concentration giving half of the maximal effect – in the series on Plasmodium falciparum [1] amounted to 13 nM; in the series on Plasmodium falciparum [2], 7 nM.
With `C[C@@H]1c2nc(-c3ccc(F)cc3)c(Nc3ccc(F)c(Cl)c3)n2CCN1C(=O)CN`, the figures for the EC50 in the series on Plasmodium falciparum [1] and in the series on Plasmodium falciparum [2] were 31 nM and 29 nM, respectively.
As to `CC1(C)Cn2c(nc(-c3ccc(F)cc3)c2Nc2ccc(F)cc2)CN1C(=O)CN`, the EC50 in the series with Plasmodium falciparum [1] came out at 82 nM; with Plasmodium falciparum [2], 111 nM.
In the same order, the values of `NCC(=O)N1CCn2c(nc(-c3ccc(F)cc3)c2Nc2ccc(F)c(Cl)c2)C1` are 4 nM and 4 nM.
As to `CC(C)(N)C(=O)N1CCn2c(nc(-c3ccc(F)cc3)c2Nc2ccc(F)cc2)C1`, in series [3], the permeability is given as 81%. In addition, the AUC (in general, concentration integrated over time) was determined as 3.442 µM·h in the series on Mus musculus [4] and 17.894 µM·h with Mus musculus [5]. In addition, the results for the EC50 in the series on Plasmodium falciparum [1] and with Plasmodium falciparum [2] were 20 nM and 25 nM, respectively.
For `C[C@H]1c2nc(-c3ccc(F)cc3)c(Nc3ccc(F)c(Cl)c3)n2CCN1C(=O)CN`, the EC50 was 29 nM in the series on Plasmodium falciparum [1] and 24 nM in the series with Plasmodium falciparum [2].
In the case of `Cc1ccc(Nc2c(-c3ccc(F)cc3)nc3n2CC(=O)NC3)cc1`, the permeability in series [3] turned out to be 80.9%. In addition, the EC50 in the series with Plasmodium falciparum [1] turned out to be 1080 nM; with Plasmodium falciparum [2], 1170 nM. The Papp B→A – broadly, how fast a substance crosses the layer from the basolateral side – in series [6] came to 14.4 ×10⁻⁶ cm/s. The hepatic extraction ratio in series [7] was found to be 0.7; in [8], 0.44; in [10], 0.95; in series [11], 0.66. For the same compound, the Papp A→B (in general, how fast a substance crosses the layer from the apical side) in series [9] is 15 ×10⁻⁶ cm/s.
`CC(C)(N)C(=O)N1CCn2c(nc(-c3ccc(F)cc3)c2Nc2ccc(F)c(F)c2)C1`: the ED99 in the series on Plasmodium berghei stood at 26.5 mg/kg.
With `CC1(C)c2nc(-c3ccc(F)cc3)c(Nc3ccc(F)c(Cl)c3)n2CCN1C(=O)CN`, the concentration for a half-maximal effect (EC50) in the series on Plasmodium falciparum [1] is 27 nM; in the series with Plasmodium falciparum [2] it was 24 nM.
For the compound `CC(C)[C@H]1c2nc(-c3ccc(F)cc3)c(Nc3ccc(F)c(Cl)c3)n2CCN1C(=O)CN`, the EC50 worked out at 343 nM in the series with Plasmodium falciparum [1] and 470 nM in the series with Plasmodium falciparum [2].
